Laboratory results: PMC10166615 (Bioorganic & Medicinal Chemistry, 2023)

What was measured:
[1] = Liver microsomes metabolic stability, human; assay type: in vitro ADME
SARS-CoV-2 = experiment: Antiviral activity in Vero E6 cells; assay type: cell-based; conditions: for antiviral activity relative to nirmatrelvir: EC50 against SARS-CoV-2 compared with nirmatrelvir
[2] = Liver microsomes metabolic stability, mouse; assay type: in vitro ADME
How it was run: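 Mouse liver microsomes at 0.5 mg/mL final protein in K/Mg buffer. Test compound went from a 10 mM stock in ACN into a 1.5 µM spiking solution containing 0.75 mg/mL microsomes. After 5 min pre-incubation at 37 °C, reactions were started with 6 mM NADPH stock. They were quenched with ACN containing internal standard at 0, 5, 15, 30 and 45 min, then shaken and centrifuged.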

[3] = Pharmacokinetics after p.o. and i.v. administration; assay type: in vivo; conditions: mouse

CC(C)(C)[C@H](NC(=O)C(F)(F)F)C(=O)N1C[C@@H]2CCC[C@@H]2[C@H]1C(=O)N[C@H](C#N)C[C@@H]1CCNC1=O [1a, (1S,3aR,6aS)-N-((S)-1-cyano-2-((S)-2-oxopyrrolidin-3-yl)ethyl)-2-((S)-3,3-dimethyl-2-(2,2,2-trifluoroacetamido)butanoyl)octahydrocyclopenta[c]pyrrole-1-carboxamide]
CLint scaled at 1 µM [1]: 22 mL/min/kg | half-life at 1 µM [1]: 78.9 min | metabolic stability (in words) [1]: moderate metabolic stability | RNA copy inhibition% (SARS-CoV-2; 1 μM compound, preliminary screening): 70% | antiviral activity relative to nirmatrelvir (SARS-CoV-2): 2 fold | CLint scaled at 1 µM [2]: 368 mL/min/kg | half-life at 1 µM [2]: 14.8 min | metabolic stability (in words) [2]: susceptible to metabolic effects | AUC(0-inf) ([3]; male, plasma, iv, 10 mg/kg): 2670 ng·h/mL | AUC(0-t) ([3]; male, plasma, iv, 10 mg/kg): 2670 ng·h/mL | MRT inf ([3]; male, plasma, iv, 10 mg/kg): 14.4 min | clearance ([3]; male, plasma, iv, 10 mg/kg): 69.3 mL/min/kg | half-life ([3]; male, plasma, iv, 10 mg/kg): 66 min | bioavailability ([3]; male, plasma, oral, 20 mg/kg): 22.8% | AUC(0-inf) ([3]; male, plasma, po, 20 mg/kg): 1220 ng·h/mL | AUC(0-t) ([3]; male, plasma, po, 20 mg/kg): 1220 ng·h/mL | Cmax ([3]; male, plasma, po, 20 mg/kg): 1310 ng/mL | MRT inf ([3]; male, plasma, po, 20 mg/kg): 52.8 min | Tmax ([3]; male, plasma, po, 20 mg/kg): 25.2 min | half-life ([3]; male, plasma, po, 20 mg/kg): 60 min | Vss_obs ([3]; i.v. (10 mg/kg)): 1.011 L/kg

CC(C)(C)[C@H](NS(=O)(=O)C(F)(F)F)C(=O)N1C[C@H]2[C@@H]([C@H]1C(=O)N[C@H](C#N)C[C@@H]1CCNC1=O)C2(C)C [2b, (1R,2S,5S)-N-((S)-1-cyano-2-((S)-2-oxopyrrolidin-3-yl)ethyl)-3-((S)-3,3-dimethyl-2-((trifluoromethyl)sulfonamido)butanoyl)-6,6-dimethyl-3-azabicyclo[3.1.0]hexane-2-carboxamide]
CLint scaled at 0.75 h, 1 µM [1]: 2.67 mL/min/kg | metabolic stability (in words) [1]: stable | antiviral activity relative to nirmatrelvir (SARS-CoV-2): 4 fold | CLint scaled at 0.75 h, 1 µM [2]: 55.8 mL/min/kg | metabolic stability (in words) [2]: moderate metabolic stability | clearance ([3]; male, plasma, iv, 10 mg/kg): 41 mL/min/kg

CC(C)(C)[C@H](NC(=O)C(F)(F)F)C(=O)N1C[C@H]2[C@@H]([C@H]1C(=O)N[C@H](C#N)C[C@@H]1CCNC1=O)C2(C)C [Nirmatrelvir, reference compound]
CLint scaled at 0.75 h, 1 µM [2]: 1180 mL/min/kg | clearance ([3]; male, plasma, iv, 10 mg/kg): 50.1 mL/min/kg
